The source of these data is article PMC6500964 (Cancer Science, 2019).

“Also recorded” adds a separate entry of the source. Where two headings read alike, the source gives them in different places.

Data set [1] relates to TE‐11 cells. The following applies: read-out: cisplatin IC50 value, high GLUT1 expression, ref GSE36133 and the Genomics of Drug Sensitivity in Cancer; cited from earlier work.
For data set [2], the system named is TE‐8 cells. In words: WST‐8 cell proliferation assay. In kind it is cell-based, human. The conditions noted are these: for reduced the proliferation of TE‐8 cells by (average ± SD): compared with vehicle‐treated control cells. The method in brief: (§1)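 Human ESCC cells, obtained from the Tohoku University or Riken cell banks and authenticated, were seeded at 1‐5 × 10³ cells per well and cultured overnight. They were then exposed for 48 h to the GLUT1-inhibitor test compound (prepared in DMSO), cisplatin, or both, with DMSO-only wells as control. Surviving cells were read by WST‐8 absorbance at 450 nm. Results are mean ± SD of n = 3 replicates, compared by Student's t‐test.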

For data set [3], the system named is TE‐8 cells. The following applies: read-out: cisplatin IC50 value, low GLUT1 expression, ref GSE36133 and the Genomics of Drug Sensitivity in Cancer; cited from earlier work.
Data set [4] relates to TE‐11 cells. Nature of the data set: WST‐8 cell proliferation assay. It is filed as cell-based, human. The conditions noted are these: for reduced the proliferation of TE‐11 cells by (average ± SD): compared with vehicle‐treated control cells. In short, it runs like this: as §1
In data set [5] the test system is human lung cancer xenografts. The conditions noted are these: nude mouse, daily intraperitoneal injection of 10 mg/kg for 10 weeks; cited from earlier work.
Data set [6] relates to GLUT1. The conditions noted are these: cited from earlier work.
Data set [7] has as its system GLUT1. The conditions noted are these: cited from earlier work. The source holds these as a separate data set.

Broadly, the IC50 is the concentration that gives 50% inhibition. For the compound `N.N.[Cl][Pt][Cl]` [cisplatin], the IC50 was 20.4 µM with TE‐11 cells [1] and 10.1 µM in the data set on TE‐8 cells [3]. In addition, the “reduced the proliferation of TE‐8 cells by (average ± SD)” value in the data set with TE‐8 cells [2] (0.5 μmol/L cisplatin, 48 h) is reported as 79.9% ± 2.3%. In addition, in the data set on TE‐11 cells [4] (0.5 μmol/L cisplatin, 48 h), the “reduced the proliferation of TE‐11 cells by (average ± SD)” value was 46.0% ± 6.5%. In addition, the “effect of very low doses of cisplatin on proliferation” value with TE‐11 cells [4] (0.2 and 0.4 μg/mL cisplatin, 48 h, TE11 cells transfected with GLUT1‐specific siRNA) is “strong inhibitory effect”.

In the case of `O=C(Oc1cccc(F)c1OC(=O)c1cccc(O)c1)c1cccc(O)c1` [WZB117], in data set [5], the blood glucose effect entry is recorded as “hyperglycemia”; the “lymphocyte and platelet counts” value is “aberrant lymphocyte and platelet counts”; the “reduction in the volume of human lung cancer xenografts” value is more than 70%. Besides, in the data set on GLUT1 [6] (30 μmol/L), the efficacy in vitro entry was “shown efficacy in vitro”.

Regarding `Oc1ccc(/C=C/c2cc(O)cc(O)c2)cc1` [resveratrol], the efficacy in vitro entry with GLUT1 [6] (50 μmol/L) is recorded as “shown efficacy in vitro”.

Consider `O=C(O)C(=O)CBr` [3‐bromopyruvate], for which the “proliferation of TE‐8 cells” value in the data set on TE‐8 cells [2] (50 μmol/L, data not shown) is given as “inhibits the proliferation”. In addition, the “proliferation of TE‐11 cells” value in the data set with TE‐11 cells [4] (50 μmol/L, data not shown) is “inhibits the proliferation”.

With `Cc1c(NC(=O)c2cc(C(N)=O)nc3cc(F)ccc23)c(C(F)(F)F)nn1Cc1ccc(C#N)cc1` [BAY‐876], the “reduced the proliferation of TE‐8 cells by (average ± SD)” value in the data set on TE‐8 cells [2] (0.025 nmol/L BAY‐876, 48 h) was 59.9% ± 4.9%. Also, in the data set on TE‐8 cells [2] (0.1 nmol/L BAY‐876, 48 h), the “inhibition of proliferation of TE‐8 cells” value is “almost complete inhibition; also recorded: strong anti–proliferative effect”. Also, in the data set on GLUT1 [7], the “selectivity and affinity for GLUT1” value was “high selectivity and affinity”. Further, the “reduced the proliferation of TE‐11 cells by (average ± SD)” value with TE‐11 cells [4] (0.025 nmol/L BAY‐876, 48 h) is reported as 51.0% ± 8.2%. Besides, in the data set on TE‐11 cells [4] (0.1 nmol/L BAY‐876, 48 h), the “inhibition of proliferation of TE‐11 cells” value was “almost complete inhibition; also recorded: strong anti–proliferative effect”.
